CHRM4 PAM – human M4 muscarinic receptor positive allosteric modulators, primary screen, CHO-K1 cells, Fluo-8 calcium fluorescence; AID 624126, 2012; hit rate 0.4% among 360,000; Muscarinic acetylcholine receptor M4 (Homo sapiens), P08173; CHO-K1 hM4/Gqi5, ACh EC20; 0% = ACh EC20, 100% = maximal ACh; activation, % at 3 µM;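 active = activation above its plate's cutoff, the mean activation of sample wells plus 3 SD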
M4 antag – human M4 muscarinic receptor antagonists, primary screen, CHO cells, Fluo-8 calcium fluorescence; hit rate 0.73% among 360,000; CHO-hM4 cells, ACh EC80; inhibition, % at 3 µM; Muscarinic acetylcholine receptor M4 (Homo sapiens), P08173; AID 624125, 2012;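 active = inhibition above its plate's cutoff, the mean inhibition of sample wells plus 3 SD, cut at about 27% in these data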
TAAR1 antagonist – human TAAR1 antagonists, primary screen, Fluo-8 calcium fluorescence, CHO RD-HGA16 cells; Trace amine-associated receptor 1 (Homo sapiens), Q96RJ0; antagonist; inhibition, % at 3 µM; hit rate 1.5% among 360,000; AID 624466, 2012;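 active = inhibition above a per-plate cutoff, the mean inhibition of test compounds on that plate plus 3 SD, cut at about 49% in these data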
Target sequence (Q96RJ0 whole entry, looked up): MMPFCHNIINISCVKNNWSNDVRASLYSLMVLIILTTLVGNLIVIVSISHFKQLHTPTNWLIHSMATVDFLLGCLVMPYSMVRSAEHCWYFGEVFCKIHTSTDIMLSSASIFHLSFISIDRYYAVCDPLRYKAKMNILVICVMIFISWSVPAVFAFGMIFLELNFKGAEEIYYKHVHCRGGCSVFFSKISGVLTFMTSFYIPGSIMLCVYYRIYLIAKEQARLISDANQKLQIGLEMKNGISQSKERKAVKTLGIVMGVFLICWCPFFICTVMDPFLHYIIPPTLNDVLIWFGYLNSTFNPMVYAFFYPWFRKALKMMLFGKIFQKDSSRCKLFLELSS
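Test system: RD-HGA16 CHO cells with stable hTAAR1 and Gα16 / Probe or stimulus: EC80 β-phenethylamine stimulus / Times: seeding 17-24 h prior, 75-min 37 °C, 30-min RT dye loading / Detection: Fluo-8 calcium-sensitive fluorescence / Read-out basis: % inhibition scaled between DMSO and EC80 PEA controls / Repeats: singlicate, one well per test compound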
CHRM4 agonist – human M4 muscarinic receptor agonists, primary screen, CHO-K1 cells, Fluo-8 calcium fluorescence; CHO-K1 hM4/Gqi5; vehicle 0%, full acetylcholine response 100%; activation, % at 3 µM; hit rate 0.14% among 360,000;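 active = activation above the run mean over all test wells plus 3 SD, cut at about 32% in these data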;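 also: peak over basal fluorescence ratio per well then scaled between controls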
TAAR1 ag – human TAAR1 agonists, primary screen, Fluo-8 calcium fluorescence, CHO RD-HGA16 cells. AID 624467, 2012. hit rate 0.99% among 360,000. Trace amine-associated receptor 1 (Homo sapiens), Q96RJ0. vehicle wells 0%, saturating PEA agonist 100%. activation, % at 3 µM;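 active = activation above the mean activation of all test compounds in the run plus 3 SD, cut at about 38% in these data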
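test system = CHO RD-HGA16 cells carrying human TAAR1 plus Gα16 | schedule = 17-24 h seeding, 75 min 37 °C dye, 30 min RT | compound dosing = 3 µM single concentration | control set = DMSO and PEA EC100 | replicates = n 1 | signal = Fluo-8 fluorescence, 5 s baseline then 140 s kinetic read | measure = percent activation vs PEA EC100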
TAAR1 ag conf – human TAAR1 agonists, retest of hits, confirmation, Fluo-8 calcium fluorescence, CHO RD-HGA16 cells; scaled: DMSO 0%, maximal phenethylamine 100%; hit rate 82% among 2,400; activation, % at 3 µM; AID 651783, 2012; shares compounds with TAAR1 ag;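 active = activation above a cutoff set at the run's mean compound activation plus 3 SD, cut at about 39% in these data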
Ga16 nonsel ag – nonselective calcium mobilization agonists, CHO-Ga16 cells, counter-screen for hTAAR1 agonist project, cell-based, fluorescence, CHO-Ga16 parental line | shares compounds with TAAR1 ag | Fluo-8 calcium fluorescence; normalized to maximal ATP response, DMSO zero | activation, % at 3 µM | hit rate 50% among 2,400;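 active = activation above the run cutoff, the mean activation over all tested wells plus 3 SD, cut at about 12% in these data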
TAAR1 desens – TAAR1 desensitization by agonist hits, confirmation, counter-screen for TAAR1 agonist project, cell-based, fluorescence, tachyphylaxis | shares compounds with TAAR1 ag | CHO RD-HGA16 hTAAR1, Fluo-8 calcium, beta-PEA response inhibition | inhibition, % at 3 µM | hit rate 46% among 2,400 | AID 651951, 2012;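 active = inhibition above the run cutoff, the mean inhibition of all test compounds plus 3 SD, cut at about 49% in these data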;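 also: beta-PEA stimulus applied at its EC80; loss of beta-PEA calcium signal after compound pretreatment read as receptor desensitization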
Ga16 nonsel ant – inhibition of ATP-evoked calcium response in CHO-Ga16 cells, counter-screen for TAAR1 agonist project, cell-based, fluorescence. AID 651952, 2012. hit rate 39% among 2,400. inhibition, % at 3 µM. shares compounds with TAAR1 ag. CHO-Ga16 ATP-induced calcium, Fluo-8 fluorescence;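 active = inhibition above the plate's mean compound inhibition plus 3 SD, computed per plate, cut at about 22% in these data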
A number is an active result; - = inactive; . = no result given. Hits are enriched below; roughly 3% of the tested compounds scored in any of these assays.

SMILES	CHRM4 PAM	M4 antag	TAAR1 antagonist	CHRM4 agonist	TAAR1 ag	TAAR1 ag conf	Ga16 nonsel ag	TAAR1 desens	Ga16 nonsel ant
O=C(Cc1c[nH]c2ccccc12)Nc1ccc(Nc2ccncc2)cc1	.	.	-	.	-	.	.	.	.
C#CCN(Cc1ccco1)C(=O)c1nnc2c3ccccc3n(S(=O)(=O)c3ccc(C)cc3)c2n1	.	.	-	.	-	.	.	.	.
O=[N+]([O-])c1cccc(NC(=S)N2CCc3ccccc3C2)c1	-	-	-	-	55	50	-	-	-
Nc1c(C(=O)NCCc2ccccc2)sc2nc(N3CCOCC3)c3c(c12)CCCC3	-	-	-	-	-	.	.	.	.
O=C(NNC(=S)NC(=O)c1ccccc1)c1ccc([N+](=O)[O-])cc1	-	-	-	-	64	70	46	-	22
O=C(Nc1ccc(Br)cc1F)c1ccc2nsnc2c1	-	-	-	-	-	.	.	.	.
O=C(Nc1ccccc1)Nc1ccncc1	-	-	53.0	-	81.8	97.0	-	86.3	-
O=C(NCCc1cccs1)C1CC(c2cccc(F)c2)=NO1 (stereo unspecified)	-	-	85	-	59	73	-	94	-
COc1ccc(/C(C)=N/NC(=O)c2nnn(-c3nonc3N)c2-c2ccccc2)cc1	-	-	-	-	123	103	63	-	-
Cc1ccccc1C(=O)N[C@H](C(=O)N1CCC[C@H]1C(=O)NCCc1ccccc1Cl)c1ccccc1	.	.	-	.	53.3	75.0	-	79.2	-
CCCn1c(NC(=O)C2COc3ccccc3O2)nc2ccccc21 (stereo unspecified)	-	-	48.7	-	50.9	-	-	-	-
Cc1noc(C)c1C(=O)OC(C)C(=O)c1c[nH]c2ccccc12 (stereo unspecified)	-	-	-	-	-	.	.	.	.
CC(C)Cn1nc(C(=O)Nc2nnc(C3CC3)s2)c2ccccc2c1=O	-	-	-	-	-	.	.	.	.
CC(C)(C)C(=O)Nc1ccccc1C(=O)NCc1cccnc1	-	-	-	-	-	.	.	.	.
CCOCCCn1c(SCC(=O)Nc2ccccc2)nc2ccccc2c1=O	-	-	-	-	-	.	.	.	.
CCc1nc2ccc(C(=O)NCCCn3ccnc3)cn2c1N(C)Cc1nccs1	-	-	-	-	-	.	.	.	.
CC(C)[C@H](NC(=O)CC1CCCC1)C(=O)N1CCC[C@H]1C(=O)NCCc1ccccc1Cl	.	.	57.4	.	65.1	85.1	-	85.9	-
c1ccc2c(c1)CCN(c1nc3cc4c(cc3s1)OCCO4)C2	-	-	-	-	56.0	80.6	-	-	-
CCCSc1ccc2nc(-c3ccccc3)cn2c1	-	-	-	-	-	.	.	.	.
CCCCCC(=O)N1C[C@@H](n2cc(COC(=O)c3ccccc3)nn2)[C@H](O)C[C@@H]1c1ccc(C)cc1	-	-	-	-	-	.	.	.	.
Cc1nnc(NC(=O)c2sc3ccccc3c2Cl)s1	-	-	-	-	-	.	.	.	.
COC(=O)[C@]12CCCCC=C1N(Cc1ccc3c(c1)OCO3)C(=O)[C@H](CC(=O)NCCc1ccccc1OC)C2	-	-	-	-	-	.	.	.	.
CC(C)NC(=O)C1(C)CCN1C(=O)c1ccccc1Oc1ccccc1 (stereo unspecified)	-	-	-	-	-	.	.	.	.
COC(=O)c1cc2c(c3c4cc(OC)ccc4n(S(=O)(=O)c4ccc(OC)cc4)c13)C(=O)N(Cc1ccc(N(C)C)cc1)C2	.	.	-	.	-	.	.	.	.
O=C(Nc1ccncc1)Nc1ccccn1	-	-	-	-	-	.	.	.	.
SMILES	CHRM4 PAM	M4 antag	TAAR1 antagonist	CHRM4 agonist	TAAR1 ag	TAAR1 ag conf	Ga16 nonsel ag	TAAR1 desens	Ga16 nonsel ant
CC(C)(C)CC(C)(C)NCC(O)COc1ccc2c(c1)CCC2 (stereo unspecified)	-	-	-	-	56.4	-	11.7	-	-
COc1cc(/C=C(/C#N)c2nc3ccccc3[nH]2)ccc1OCc1ccc(C(=O)O)o1	-	-	-	-	-	.	.	.	.
Cc1cccc(/C(N)=N/OC(=O)COc2ccc(Cl)cc2)c1	-	-	-	-	-	.	.	.	.
O=C(COC(=O)/C=C/c1ccc(Cl)cc1)Nc1ccccc1	-	-	-	-	61.6	-	-	-	-
COC(=O)[C@H](Cc1ccccc1)N1Cc2ccccc2Oc2cc(Br)ccc2S1(=O)=O	.	.	-	.	-	.	.	.	.
O=S1(=O)CC(N2CCN(CCO)CC2)CN1Cc1cn(Cc2ccccc2C(F)(F)F)nn1 (stereo unspecified)	-	-	-	-	-	.	.	.	.
NC(=O)c1ccc(Nc2nc(C(N)COCc3ccccc3)cs2)cc1 (stereo unspecified)	-	-	-	-	-	.	.	.	.
COc1cccc(O)c1CN1CCC(C(=O)Nc2ccc(-c3cccc(C)c3)cc2)CC1	-	-	-	-	53	-	18	-	37
CC(=O)c1ccc(NC(=O)Nc2ccccc2)cc1	-	-	-	-	53.6	67.8	-	55.4	-
OCC[C@H]1NCc2cc(CO)cc(-c3ccccc3)c21	-	-	-	-	-	.	.	.	.
O=c1cc(CN2CCN(Cc3ccccc3)CC2)c2cc(Cl)ccc2o1	-	-	-	-	-	.	.	.	.
COC(=O)[C@]12C[C@H](CC(=O)N3CCC(c4ccccc4)CC3)C(=O)N(CCc3ccc(OC)c(OC)c3)C1=C[C@H](C(C)(C)C)O[C@@H]2C	.	.	-	.	-	.	.	.	.
COc1ccccc1CNC(=O)COC(=O)/C=C/c1ccc(OC(F)F)c(OC)c1	-	-	78	-	92	47	23	57	23
CCCNC1=C(C)C(=O)CC1	-	-	-	-	-	.	.	.	.
Cc1ccc2nc(NCc3ccccc3)[nH]c2c1	-	-	-	-	43	66	-	-	-
O=C(NN=Cc1ccccc1Cl)C(=O)Nc1cccc(C(F)(F)F)c1	.	.	-	.	-	.	.	.	.
NS(=O)(=O)c1ccc(N=Nc2ccc(O)c3ncccc23)cc1	-	-	-	-	-	.	.	.	.
